Laboratory results: ChEMBL document CHEMBL1155807, “Synthesis, biological evaluation, and enzyme docking simulations of 1,5-diarylpyrrole-3-alkoxyethyl ethers as selective cyclooxygenase-2 inhibitors endowed with anti-inflammatory and antinociceptive activity” (J Med Chem, 2008)
Active and inactive are the calls of the source.

Key:
Homo sapiens = species: Homo sapiens; assay: Selectivity index, ratio of IC50 for human COX1 to IC50 for human COX2 by whole blood assay
How it was run: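 Human whole blood from three healthy donors (no NSAID for 2 weeks); compounds in DMSO at final 0.01–1000 µM. COX-2: heparinized blood from aspirin-pretreated donors (300 mg, 48 h) with LPS 10 µg/mL, 24 h, 37 °C; plasma PGE2 by RIA. COX-1: blood clotted 1 h, 37 °C; serum TXB2 by RIA. Mean % inhibition vs vehicle; IC50(COX-1)/IC50(COX-2).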

[1] = target: T1, Prostaglandin G/H synthase 1 (Mus musculus, UniProt P22437); assay: Inhibition of mouse COX1 in mouse J774 cells assessed as PGE2 production by radioimmunoassay; assay type: cell-based
T1 sequence (P22437 whole entry): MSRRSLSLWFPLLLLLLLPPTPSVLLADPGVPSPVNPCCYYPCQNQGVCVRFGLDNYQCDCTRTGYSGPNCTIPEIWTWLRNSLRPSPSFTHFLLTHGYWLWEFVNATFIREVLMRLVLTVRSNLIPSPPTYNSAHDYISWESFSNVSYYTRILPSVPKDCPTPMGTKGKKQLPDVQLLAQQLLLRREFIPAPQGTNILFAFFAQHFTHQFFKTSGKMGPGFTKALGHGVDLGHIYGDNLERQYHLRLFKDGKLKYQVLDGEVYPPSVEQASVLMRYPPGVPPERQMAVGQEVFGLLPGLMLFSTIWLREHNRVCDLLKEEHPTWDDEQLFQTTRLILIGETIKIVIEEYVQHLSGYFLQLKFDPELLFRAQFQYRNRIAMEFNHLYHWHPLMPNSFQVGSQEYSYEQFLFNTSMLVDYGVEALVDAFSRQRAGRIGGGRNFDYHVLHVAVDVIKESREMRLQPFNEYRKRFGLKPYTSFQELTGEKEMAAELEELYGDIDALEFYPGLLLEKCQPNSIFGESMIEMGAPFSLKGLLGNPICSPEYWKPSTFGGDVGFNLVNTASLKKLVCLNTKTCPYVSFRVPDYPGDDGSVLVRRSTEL

[2] = target: T2, Prostaglandin G/H synthase 2 (Mus musculus, UniProt Q05769); assay: Inhibition of mouse COX2 in LPS-stimulated mouse J774 cells assessed as PGE2 production by radioimmunoassay; assay type: cell-based
T2 sequence (Q05769 whole entry): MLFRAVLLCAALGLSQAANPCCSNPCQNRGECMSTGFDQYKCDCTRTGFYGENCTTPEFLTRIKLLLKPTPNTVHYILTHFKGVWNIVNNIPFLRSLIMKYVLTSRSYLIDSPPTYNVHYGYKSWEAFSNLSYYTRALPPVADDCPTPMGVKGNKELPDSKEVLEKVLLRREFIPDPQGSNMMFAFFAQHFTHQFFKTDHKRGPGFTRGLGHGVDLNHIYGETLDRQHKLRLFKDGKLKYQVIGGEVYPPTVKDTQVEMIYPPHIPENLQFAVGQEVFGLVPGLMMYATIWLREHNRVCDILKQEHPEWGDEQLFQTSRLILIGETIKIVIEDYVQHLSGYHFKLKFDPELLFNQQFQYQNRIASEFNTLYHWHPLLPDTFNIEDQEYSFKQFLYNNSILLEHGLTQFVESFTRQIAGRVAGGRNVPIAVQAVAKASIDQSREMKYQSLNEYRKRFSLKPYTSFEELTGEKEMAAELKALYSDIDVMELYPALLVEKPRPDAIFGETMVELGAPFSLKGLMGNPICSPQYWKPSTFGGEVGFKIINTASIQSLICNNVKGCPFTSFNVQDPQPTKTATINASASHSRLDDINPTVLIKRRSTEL
How it was run: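 J774 cells in serum-free medium were stimulated with E. coli LPS (10 µg/mL) for 24 h to induce COX-2, with or without compound present. Supernatant PGE2 was measured by radioimmunoassay. Percent inhibition was taken against control; triplicate wells, mean of three experiments; IC50 from a variable-slope sigmoidal fit.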

J774 = assay: Selectivity index, ratio of IC50 for mouse COX1 in mouse J774 cells to IC50 for mouse COX2 in LPS-stimulated mouse J774 cells; assay type: cell-based
How it was run: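 The ratio is IC50(COX-1)/IC50(COX-2), both from J774 cells. For COX-1, cells were given a 15 min compound pretreatment and then 15 µM arachidonic acid for 30 min. For COX-2, cells were exposed to LPS (10 µg/mL) for 24 h with compound. In both, PGE2 was measured by radioimmunoassay and IC50 came from a sigmoidal fit of the means of three experiments.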

Rattus norvegicus [3] = assay: Antiinflammatory activity against carrageenan-induced hyperalgesia in rat assessed as paw pressure at 20 mg/kg, po after 30 mins; assay type: functional
How it was run: (§1)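 Rats received carrageenan (0.1 mL, 1%) intraplantar 4 h before the test, then compound at 20 mg/kg po. Nociceptive threshold was measured with an analgesimeter (Leighton method) before and 30, 60 and 120 min after treatment, with a 250 g cutoff. Groups had 5-6 rats; mean ± SEM, ANOVA with Fisher's PLSD post hoc.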

Rattus norvegicus [4] = assay: Antiinflammatory activity against carrageenan-induced hyperalgesia in rat assessed as paw pressure at 20 mg/kg, po after 60 mins; assay type: functional; how it was run: as §1
Rattus norvegicus [5] = assay: Antiinflammatory activity against carrageenan-induced hyperalgesia in rat assessed as paw pressure at 20 mg/kg, po after 120 mins; assay type: functional; how it was run: as §1
Rattus norvegicus [6] = assay: Antiinflammatory activity against carrageenan-induced edema in rat assessed as paw volume at 20 mg/kg, po […]; assay type: functional
How it was run: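 Carrageenan (0.1 mL of 1.0%) was injected intraplantar into Sprague-Dawley or Wistar rats (150-200 g). Compound was given po at 20 mg/kg 3 h 30 min after carrageenan. Right hind paw volume was measured by plethysmometer 4 h after carrageenan and compared with saline/carrageenan controls. Values are in mL, with 5-6 rats per group.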

[7] = target: T3, Prostaglandin G/H synthase 2 (Homo sapiens, UniProt P35354); assay: Inhibition of COX2 in human whole blood assessed as effect on thrombin-induced TXB2 production; assay type: tissue-based
T3 sequence (P35354 whole entry): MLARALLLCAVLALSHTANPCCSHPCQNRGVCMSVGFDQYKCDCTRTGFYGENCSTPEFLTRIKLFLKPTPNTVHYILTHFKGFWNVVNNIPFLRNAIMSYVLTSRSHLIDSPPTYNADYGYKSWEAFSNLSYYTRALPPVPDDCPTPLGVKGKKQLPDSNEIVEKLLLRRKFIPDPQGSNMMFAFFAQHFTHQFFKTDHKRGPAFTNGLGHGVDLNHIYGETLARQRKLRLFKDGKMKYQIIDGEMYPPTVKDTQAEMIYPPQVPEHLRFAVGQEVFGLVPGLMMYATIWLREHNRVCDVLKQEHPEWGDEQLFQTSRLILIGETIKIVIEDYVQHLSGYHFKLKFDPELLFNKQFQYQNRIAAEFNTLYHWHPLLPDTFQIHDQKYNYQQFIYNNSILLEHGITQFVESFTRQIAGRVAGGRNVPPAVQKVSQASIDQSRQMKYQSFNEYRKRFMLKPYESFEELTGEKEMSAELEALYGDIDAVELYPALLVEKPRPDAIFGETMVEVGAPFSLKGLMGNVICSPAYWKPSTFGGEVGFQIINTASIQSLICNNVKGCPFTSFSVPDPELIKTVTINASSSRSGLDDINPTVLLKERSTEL

Mus musculus [8] = assay: Antinociceptive activity against acetic acid-induced abdominal constriction in Swiss albino mouse assessed as number of writhes at 10 mg/kg, po; assay type: functional, Abdomen
How it was run: (§2)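 Male Swiss albino mice (23-25 g) were dosed per os, with CMC as vehicle, 30 min before 0.6% acetic acid. Stretching movements were counted for 10 min, starting 5 min after acetic acid (Koster method). Results are mean ± SEM; ANOVA with Fisher's PLSD, versus vehicle-treated mice.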

Mus musculus [9] = assay: Antinociceptive activity against acetic acid-induced abdominal constriction in Swiss albino mouse assessed as number of writhes at 20 mg/kg, po; assay type: functional, Abdomen; how it was run: as §2
Mus musculus [10] = assay: Antinociceptive activity against acetic acid-induced abdominal constriction in Swiss albino mouse assessed as reduction in number of writhes at 20 mg/kg, po; assay type: functional, organism-based; design: dose 20 mg/kg; details: Abdomen; how it was run: as §2
[11] = target: Prostaglandin G/H synthase 1 (Homo sapiens, UniProt P23219); assay: Inhibition of COX1 in human whole blood allowed to clot assessed as TXB2 production
Sequence of Prostaglandin G/H synthase 1 (Homo sapiens, UniProt P23219) (P23219 whole entry): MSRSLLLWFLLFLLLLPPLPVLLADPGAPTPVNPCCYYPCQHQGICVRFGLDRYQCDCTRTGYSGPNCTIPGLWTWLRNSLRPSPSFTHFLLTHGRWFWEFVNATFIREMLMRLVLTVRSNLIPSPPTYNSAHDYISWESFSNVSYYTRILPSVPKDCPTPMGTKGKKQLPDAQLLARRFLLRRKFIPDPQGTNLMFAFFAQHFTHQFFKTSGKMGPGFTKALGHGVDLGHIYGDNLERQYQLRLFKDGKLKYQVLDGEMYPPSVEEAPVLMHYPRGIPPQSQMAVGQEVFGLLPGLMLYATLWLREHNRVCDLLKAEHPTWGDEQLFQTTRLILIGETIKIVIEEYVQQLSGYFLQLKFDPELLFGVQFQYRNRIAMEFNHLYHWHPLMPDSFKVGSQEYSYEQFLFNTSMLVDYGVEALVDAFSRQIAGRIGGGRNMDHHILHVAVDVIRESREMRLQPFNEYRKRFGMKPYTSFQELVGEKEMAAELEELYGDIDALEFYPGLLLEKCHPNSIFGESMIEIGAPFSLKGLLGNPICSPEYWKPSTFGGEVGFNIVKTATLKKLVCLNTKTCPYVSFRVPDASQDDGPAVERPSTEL

IC50 [1] [nM]	IC50 [2] [nM]	Compound	Ratio IC50 (J774)	other results
–	–	CS(=O)(=O)c1ccc(C2=C(c3ccccc3)C(=O)OC2)cc1	–	Ratio IC50 (Homo sapiens): > 200
> 100000	18	CCCOCCc1cc(-c2ccc(S(C)(=O)=O)cc2)n(-c2ccccc2)c1C	> 5560	Activity (Rattus norvegicus [3]): 56.3 g; Activity (Rattus norvegicus [4]): 59.4 g; Activity (Rattus norvegicus [5]): 50.6 g; Activity (Rattus norvegicus [6]): 1.41 mL; IC50 [7]: 1300 nM; Ratio IC50 (Homo sapiens): 66; Activity (Mus musculus [8]): 27.43; Activity (Mus musculus [9]): 13.6; Activity (Mus musculus [10]): Active; IC50 [11]: 86000 nM
> 100000	85	CCOCCc1cc(-c2ccc(S(C)(=O)=O)cc2)n(-c2ccc(C(F)(F)F)cc2)c1C	> 1180	–
> 100000	30	CCCOCCc1cc(-c2ccc(S(C)(=O)=O)cc2)n(-c2ccc(F)cc2)c1C	> 3330	Activity (Rattus norvegicus [3]): 52.4 g; Activity (Rattus norvegicus [4]): 56.8 g; Activity (Rattus norvegicus [5]): 52.7 g; Activity (Rattus norvegicus [6]): 1.45 mL; Activity (Mus musculus [8]): 38.1; Activity (Mus musculus [9]): 16.7; Activity (Mus musculus [10]): Active
> 100000	49	COCCc1cc(-c2ccc(S(C)(=O)=O)cc2)n(-c2ccc(C(F)(F)F)cc2)c1C	> 2040	–
–	–	CCOC(=O)Cc1cc(-c2ccc(S(C)(=O)=O)cc2)n(-c2ccc(C)cc2)c1C	> 208	–
> 100000	18	COCCc1cc(-c2ccc(S(C)(=O)=O)cc2)n(-c2ccc(F)cc2)c1C	> 5560	–
> 100000	110	CCCOCCc1cc(-c2ccc(S(C)(=O)=O)cc2)n(-c2ccc(C(F)(F)F)cc2)c1C	> 909	–
–	–	CCOC(=O)Cc1cc(-c2ccc(S(C)(=O)=O)cc2)n(-c2ccccc2)c1C	> 2500	–
> 100000	15	CCOCCc1cc(-c2ccc(S(C)(=O)=O)cc2)n(-c2ccccc2)c1C	> 6670	Activity (Rattus norvegicus [3]): 59.6 g; Activity (Rattus norvegicus [4]): 53.8 g; Activity (Rattus norvegicus [5]): 49.1 g; Activity (Rattus norvegicus [6]): 1.37 mL; Activity (Mus musculus [8]): 26.5; Activity (Mus musculus [9]): 11.4; Activity (Mus musculus [10]): Active
> 100000	47	CCOCCc1cc(-c2ccc(S(C)(=O)=O)cc2)n(-c2ccc(F)cc2)c1C	> 2130	–
> 100000	48	COCCc1cc(-c2ccc(S(C)(=O)=O)cc2)n(-c2ccccc2)c1C	> 2080	–
–	–	CCOC(=O)Cc1cc(-c2ccc(S(C)(=O)=O)cc2)n(-c2ccc(C(F)(F)F)cc2)c1C	> 1600	–
